From ChEMBL document CHEMBL3875206, “Design, synthesis and biological evaluation of 4'-aminochalcone-rivastigmine hybrids as multifunctional agents for the treatment of Alzheimer's disease” (Bioorg Med Chem, 2017)
Calls of active or inactive are those of the source. The rule behind the calls is not given here.

How the values were obtained:
[1] = target: Acetylcholinesterase (Electrophorus electricus, UniProt O42275); experiment: Inhibition of electric eel AChE using acetylthiocholine iodide as substrate incubated for 15 mins by Ellman's method
Summary of the method: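 Ellman spectrophotometric assay: electric eel AChE 0.05 U/mL final, acetylthiocholine iodide 1 mmol/L, phosphate buffer pH 8.0, range of compound concentrations.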

[2] = Inhibition of rat serum BuChE at 50 uM using butyrylthiocholine iodide as substrate incubated for 15 mins by Ellman's method relative to control; settings: 0.25 h
Summary of the method: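 Ellman method with 25% rat serum as BuChE source, butyrylthiocholine iodide 1 mmol/L, phosphate buffer pH 7.4, absorbance at 405 nm. Compounds tested at 50 µM. […] Triplicate wells.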

[3] = Antioxidant activity assessed as trolox equivalents of AAPH radical scavenging activity at 5 uM preincubated for 15 mins followed by AAPH addition measured every 60 sec for 90 mins by ORAC-FL assay; assay type: functional
Summary of the method: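 Peroxyl radicals generated by AAPH (12 mM final) at 37 °C in phosphate buffer pH 7.4 with fluorescein (150 nM final). Sample and fluorescein were preincubated 15 min before AAPH addition. Fluorescence (ex 485/em 535 nm) was read every 60 s for 90 min.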

[4] = target: Acetylcholinesterase (Electrophorus electricus) (UniProt O42275); experiment: Mixed-type inhibition of electric eel AChE at 2.5 to 10 uM using varying levels of acetylthiocholine iodide as substrate preincubated for 15 mins followed by substrate addition by Lineweaver-Burk plot analysis
Summary of the method: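 Kinetics with EeAChE in 0.1 M phosphate pH 8.0 with DTNB. Three inhibitor concentrations preincubated with enzyme 15 min at 37 °C, then acetylthiocholine added at 0.1–0.4 mM. Read at 412 nm. Weighted least-squares Lineweaver–Burk plots; slopes replotted against inhibitor concentration. No-inhibitor controls run in parallel.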

[5] = Metal chelating activity assessed as compound-Cu2+ complex formation by measuring shift in maximum absorption wavelength at 37.5 uM after 30 mins by UV-vis spectrophotometric method; assay type: physicochemical; settings: 0.5 h
Summary of the method: (§1)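 Difference UV-vis spectra (200-600 nm) of compound and metal salt (CuCl2 or AlCl3), each 37.5 µM final, after 30 min at room temperature. Spectra of metal alone and compound alone were subtracted from the mixture spectrum.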

[6] = Metal chelating activity assessed as compound-Al3+ complex formation by measuring shift in maximum absorption wavelength at 37.5 uM after 30 mins by UV-vis spectrophotometric method; assay type: physicochemical; settings: 0.5 h; summary of the method: as §1
[7] = Metal chelating activity assessed as mole fraction of compound required to show 1:1 stoichiometry for Cu2+-compound complex at 37.5 uM after 30 mins by UV-vis spectrophotometric method; assay type: physicochemical; settings: 0.5 h
Summary of the method: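 Molar ratio method: a methanol solution of compound (37.5 µM final) was titrated with CuCl2 (3.75-150 µM final). Absorbance at 474 nm was taken after subtracting CuCl2 and compound spectra and plotted against the compound mole fraction. The intersection of the linear segments gave the stoichiometry.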

[8] = target: Amyloid-beta precursor protein (Homo sapiens) (UniProt P05067); experiment: Inhibition of self-induced aggregation of amyloid beta (1-42) (unknown origin) at 25 uM after 24 hrs by thioflavin T fluorescence-based fluorimetric method relative to control
Summary of the method: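 Aβ1-42 was pretreated in HFIP, dried and stocked in DMSO. Aβ1-42 (25 µM final) was incubated with compound (25 µM final) in 50 mM phosphate buffer pH 7.4 at 37 °C for 24 h. 5 µM ThT in 50 mM glycine-NaOH pH 8.5 was then added. Fluorescence was read at ex 446/em 490 nm. Inhibition = (1−IFi/IFc)×100 after background subtraction, in triplicate.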

[9] = Inhibition of Cu2+-mediated aggregation of amyloid beta (1-42) (unknown origin) at 25 uM after 24 hrs by thioflavin T fluorescence-based fluorimetric method relative to control; assay type: functional
Summary of the method: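 HFIP-pretreated Aβ1-42 (25 µM) was incubated with Cu2+ (25 µM), with or without compound (25 µM final), in 20 mM HEPES/150 mM NaCl pH 6.6 at 37 °C for 24 h. 5 µM ThT in 50 mM glycine-NaOH pH 8.5 was then added. Fluorescence was read at ex 446/em 490 nm. Percent inhibition was taken versus no-inhibitor control after background subtraction, in triplicate.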

[10] = target: T1, Amine oxidase [flavin-containing] B (Homo sapiens, UniProt P27338); experiment: Inhibition of recombinant human MAO-B expressed in baculovirus infected High 5 insect cells using kynuramine as substrate incubated for 30 mins by spectrofluorometric method; assay type: cell-based
T1 sequence (P27338 whole entry): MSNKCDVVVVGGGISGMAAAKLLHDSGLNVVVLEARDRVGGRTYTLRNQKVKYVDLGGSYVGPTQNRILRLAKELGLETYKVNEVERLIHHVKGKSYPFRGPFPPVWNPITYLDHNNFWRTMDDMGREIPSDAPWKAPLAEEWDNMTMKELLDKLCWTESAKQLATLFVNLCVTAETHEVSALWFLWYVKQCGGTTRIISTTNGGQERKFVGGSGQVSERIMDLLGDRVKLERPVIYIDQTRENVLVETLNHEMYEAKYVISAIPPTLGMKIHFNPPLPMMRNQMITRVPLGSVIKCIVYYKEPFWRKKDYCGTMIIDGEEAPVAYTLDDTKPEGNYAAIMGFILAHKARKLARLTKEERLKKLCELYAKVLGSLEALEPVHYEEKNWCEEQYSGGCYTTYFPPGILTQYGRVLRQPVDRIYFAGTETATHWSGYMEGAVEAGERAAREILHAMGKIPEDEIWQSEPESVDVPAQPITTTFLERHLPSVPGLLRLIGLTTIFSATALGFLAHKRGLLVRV

[11] = target: T2, Amine oxidase [flavin-containing] A (Homo sapiens, UniProt P21397); experiment: Inhibition of recombinant human MAO-A expressed in baculovirus infected High 5 insect cells at 10 uM using kynuramine as substrate incubated for 30 mins by spectrofluorometric method relative to control; settings: 0.5 h
T2 sequence (P21397 whole entry): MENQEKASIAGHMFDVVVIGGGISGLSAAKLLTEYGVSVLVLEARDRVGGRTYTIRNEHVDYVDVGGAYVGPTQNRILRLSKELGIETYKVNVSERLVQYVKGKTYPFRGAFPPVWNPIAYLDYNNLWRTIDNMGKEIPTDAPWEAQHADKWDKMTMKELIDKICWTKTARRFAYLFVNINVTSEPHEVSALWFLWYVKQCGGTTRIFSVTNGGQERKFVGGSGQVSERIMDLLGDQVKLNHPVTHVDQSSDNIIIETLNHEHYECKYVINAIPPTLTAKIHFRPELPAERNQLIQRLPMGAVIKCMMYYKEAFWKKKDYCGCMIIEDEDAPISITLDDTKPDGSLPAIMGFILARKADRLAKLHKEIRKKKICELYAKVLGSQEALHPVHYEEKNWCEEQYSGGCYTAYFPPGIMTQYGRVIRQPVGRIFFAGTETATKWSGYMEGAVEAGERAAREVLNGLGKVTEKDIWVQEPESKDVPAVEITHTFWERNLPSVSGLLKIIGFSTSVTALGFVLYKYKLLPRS
Summary of the method: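 Recombinant human MAO-A or MAO-B (7.5 µg/mL) with kynuramine substrate in 100 mM potassium phosphate pH 7.4 (KCl-isotonic), <4% DMSO, 30 min at 37 °C. Stopped with 2 N NaOH. 4-Hydroxyquinoline was measured fluorometrically (ex 310/em 400 nm) against a calibration curve. Single-point inhibition at 10 µM. IC50 from six-concentration sigmoidal curves, triplicate. SI = IC50(MAO-A)/IC50(MAO-B).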

[12] = target: T1, Amine oxidase [flavin-containing] B; experiment: Potency index, ratio of iproniazid IC50 to compound IC50 for recombinant human MAO-B expressed in baculovirus infected High 5 insect cells
[13] = target: T1, Amine oxidase [flavin-containing] B; experiment: Potency index, ratio of rasagiline IC50 to compound IC50 for recombinant human MAO-B expressed in baculovirus infected High 5 insect cells
[14] = Permeability of compound at 100 ug/ml after 18 hrs by PAMPA; assay type: ADME; settings: read-out: permeability

Sequence of Acetylcholinesterase (Electrophorus electricus) (O42275 24-633 limits assumed): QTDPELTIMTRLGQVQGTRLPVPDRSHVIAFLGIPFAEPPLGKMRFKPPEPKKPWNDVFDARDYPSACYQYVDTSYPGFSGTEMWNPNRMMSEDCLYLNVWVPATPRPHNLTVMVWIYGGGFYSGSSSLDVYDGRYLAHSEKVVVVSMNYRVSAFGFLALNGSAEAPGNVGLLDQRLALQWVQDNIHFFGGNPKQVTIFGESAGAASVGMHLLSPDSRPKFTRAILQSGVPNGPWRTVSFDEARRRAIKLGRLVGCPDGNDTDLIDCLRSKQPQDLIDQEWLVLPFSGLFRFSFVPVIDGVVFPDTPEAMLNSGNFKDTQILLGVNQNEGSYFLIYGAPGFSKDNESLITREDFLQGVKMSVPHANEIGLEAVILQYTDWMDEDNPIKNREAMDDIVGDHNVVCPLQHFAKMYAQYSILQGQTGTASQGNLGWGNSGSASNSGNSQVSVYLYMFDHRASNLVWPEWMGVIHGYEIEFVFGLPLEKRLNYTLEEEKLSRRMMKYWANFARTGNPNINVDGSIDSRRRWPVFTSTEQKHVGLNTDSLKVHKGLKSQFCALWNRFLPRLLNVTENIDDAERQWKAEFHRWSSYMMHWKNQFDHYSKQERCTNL
Sequence of Amyloid-beta precursor protein (Homo sapiens) (P05067 whole entry): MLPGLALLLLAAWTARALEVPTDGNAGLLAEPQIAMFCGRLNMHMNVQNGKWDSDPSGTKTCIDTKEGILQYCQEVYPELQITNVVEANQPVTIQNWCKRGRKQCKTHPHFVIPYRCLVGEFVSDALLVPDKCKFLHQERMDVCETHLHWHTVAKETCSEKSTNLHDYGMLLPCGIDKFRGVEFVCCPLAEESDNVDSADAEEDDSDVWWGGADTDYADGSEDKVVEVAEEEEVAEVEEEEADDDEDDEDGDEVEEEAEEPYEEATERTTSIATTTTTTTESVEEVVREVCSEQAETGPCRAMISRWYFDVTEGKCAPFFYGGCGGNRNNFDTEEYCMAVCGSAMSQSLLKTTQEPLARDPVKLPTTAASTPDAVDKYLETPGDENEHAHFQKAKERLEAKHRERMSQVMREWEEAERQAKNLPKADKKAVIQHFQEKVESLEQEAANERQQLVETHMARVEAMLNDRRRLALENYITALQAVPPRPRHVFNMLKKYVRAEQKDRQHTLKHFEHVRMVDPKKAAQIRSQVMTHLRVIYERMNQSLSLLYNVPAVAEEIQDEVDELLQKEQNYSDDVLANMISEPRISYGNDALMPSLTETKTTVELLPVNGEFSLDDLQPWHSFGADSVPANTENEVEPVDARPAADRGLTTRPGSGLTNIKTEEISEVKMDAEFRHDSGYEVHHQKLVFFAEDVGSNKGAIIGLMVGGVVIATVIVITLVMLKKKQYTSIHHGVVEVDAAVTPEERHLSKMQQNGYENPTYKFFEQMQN
Sequence of Acetylcholinesterase (O42275 whole entry): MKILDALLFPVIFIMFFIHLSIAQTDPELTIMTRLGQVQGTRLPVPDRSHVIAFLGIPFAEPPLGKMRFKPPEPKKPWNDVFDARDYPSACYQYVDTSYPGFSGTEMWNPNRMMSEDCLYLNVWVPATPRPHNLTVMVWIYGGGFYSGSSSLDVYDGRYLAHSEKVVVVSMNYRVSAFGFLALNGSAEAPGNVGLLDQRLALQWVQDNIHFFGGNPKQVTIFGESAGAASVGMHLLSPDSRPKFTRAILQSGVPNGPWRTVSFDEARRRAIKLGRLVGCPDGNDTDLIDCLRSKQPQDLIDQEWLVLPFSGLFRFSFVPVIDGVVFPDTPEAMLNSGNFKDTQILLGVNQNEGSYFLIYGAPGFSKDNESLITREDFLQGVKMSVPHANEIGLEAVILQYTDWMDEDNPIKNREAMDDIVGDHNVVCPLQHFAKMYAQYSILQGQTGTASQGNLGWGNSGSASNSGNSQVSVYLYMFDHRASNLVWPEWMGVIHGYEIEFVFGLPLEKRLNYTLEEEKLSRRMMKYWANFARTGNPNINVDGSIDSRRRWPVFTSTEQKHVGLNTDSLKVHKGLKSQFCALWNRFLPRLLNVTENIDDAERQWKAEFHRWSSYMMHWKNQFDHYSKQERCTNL

With `CN(C)c1ccc(/C=C/C(=O)c2ccc(OC(=O)N3CCCC3)cc2O)cc1` the IC50 [1] was 4910 nM, the “inhibition (INH)” value [2] was < 10% and the Activity [3] was 2.83 µMequiv/µM. For the same compound, the inhibition [4] was “Active”, the Activity [5] was “Active” and the Activity [6] was “Active”. For the same compound, the Activity [7] was 0.98 molar ratio, the inhibition [8] was 89.5% and the inhibition [9] was 79.7%. For the same compound, the IC50 [10] was 290 nM, the inhibition at 10 µM [11] was 12.8% and the “Ratio IC50” value [12] was > 26.7. The “Ratio IC50” value [13] was 2 and the Papp at 18 h, 100 ug/ml [14] was 7.03 ×10⁻⁶ cm/s.
